Screens from PubChem BioAssay.
An excerpt weighted towards active compounds, which were near 2.9% of everything screened.
HSP90 refold inh = HSP90 inhibitors, primary screen, cell lysate, luminescence | hit rate 0.91% among 290,000 | AID 1789, 2009 | inhibition, % at 5.6 µM | Rabbit reticulocyte lysate, luciferase refolding luminescence, 3 h;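 active = inhibition above the screen-wide mean plus 3 SD, computed separately per campaign, cut at about 16% in these data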;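 note: 0% = DMSO wells and 100% = 60 µM geldanamycin wells; inhibitors lower the luminescence because luciferase stays unfolded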
SENP6 inh = SENP6 protease inhibitors, primary screen, biochemical, luminescence, uHTS | Sentrin-specific protease 6 (Homo sapiens), Q9GZR1 | Recombinant SENP6 catalytic domain, aminoluciferin luminescence | inhibition, % at 10 µM | hit rate 1.8% among 330,000 | AID 2599, 2010;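 active = inhibition above about 50% at the single tested dose, limit read from the data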;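 note: plate controls were DMSO wells with enzyme for no effect and DMSO wells lacking enzyme for full effect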
SENP1 FRET inh = human SENP1 catalytic domain inhibitors, primary screen, biochemical, FRET, uHTS | Sentrin-specific protease 1 (Homo sapiens), Q9P0U3 | recombinant SENP1 catalytic domain, CyPet-SUMO1-YPet FRET cleavage | inhibition, % at 10 µM | hit rate 0.21% among 360,000;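 active = inhibition at least 30% at 10 µM, raw YFP signal under a set limit, fluorescence ratio 0.5 to 1.5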;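 note: 0% = enzyme with DMSO and 100% = no enzyme wells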
Target sequence (Q9P0U3 419-644 limits assumed): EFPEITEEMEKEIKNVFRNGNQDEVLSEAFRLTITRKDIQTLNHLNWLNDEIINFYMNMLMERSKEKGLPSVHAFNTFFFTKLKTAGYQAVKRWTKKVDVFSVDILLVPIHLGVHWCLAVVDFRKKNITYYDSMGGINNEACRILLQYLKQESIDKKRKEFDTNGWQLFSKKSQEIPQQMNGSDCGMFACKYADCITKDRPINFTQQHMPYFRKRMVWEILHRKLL
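system = hSENP1 catalytic domain, recombinant | reagent = SFCypet-SUMO1-SFYpet substrate at 25 nM | doses = one dose per compound, 10 µM, 0.5% DMSO | incubation = enzyme reaction for 50 min at room temperature, dark | measured by = FRET, CFP and YFP emission | controls = no-enzyme low, enzyme-DMSO high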
SENP8 block-1 = SENP8 protease inhibitors, primary screen, biochemical, luminescence | Sentrin-specific protease 8 (Homo sapiens), Q96LD8 | purified SENP8, Z-RLRGG-aminoluciferin cleavage | inhibition, % at 10 µM | hit rate 1.2% among 330,000 | AID 2540, 2010; in the data active = inhibition above about 50%
SENP8 block-2 = human SENP8 protease inhibitors, primary screen, biochemical, fluorescence, Nedd8 protein substrate, uHTS. recombinant SENP8. inhibition, % at 20 µM. hit rate 0.64% among 360,000. AID 602440, 2012; in the data active = inhibition mostly above about 40%, no sharp cut-off; inactive = mostly below about 27%
SENP7 block = SENP7 protease inhibitors, primary screen, biochemical, luminescence, uHTS. Sentrin-specific protease 7 (Homo sapiens), Q9BQF6. recombinant SENP7, Z-RLRGG-aminoluciferin luminescence, 40 min. inhibition, % at 5 µM. hit rate 1.5% among 330,000. AID 434973, 2010;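 active = inhibition above about 50% at the single test dose, limit read from the data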;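 note: plate controls were DMSO with enzyme for no effect and no enzyme buffer wells for full effect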
Target sequence (Q9BQF6 706-1050 limits assumed): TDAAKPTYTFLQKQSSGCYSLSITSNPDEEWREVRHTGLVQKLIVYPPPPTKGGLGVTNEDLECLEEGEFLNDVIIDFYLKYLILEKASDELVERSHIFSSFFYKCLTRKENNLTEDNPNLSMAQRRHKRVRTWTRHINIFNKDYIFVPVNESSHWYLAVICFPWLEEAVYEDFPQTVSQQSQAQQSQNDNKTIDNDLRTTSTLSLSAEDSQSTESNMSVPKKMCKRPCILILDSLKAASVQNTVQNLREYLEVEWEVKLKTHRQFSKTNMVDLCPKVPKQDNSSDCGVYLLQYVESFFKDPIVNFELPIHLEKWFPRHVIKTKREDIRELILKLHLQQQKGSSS
* marks the source's active call; other numbers are inactive results; x = not tested or not shown.

SMILES | HSP90 refold inh | SENP6 inh | SENP1 FRET inh | SENP8 block-1 | SENP8 block-2 | SENP7 block
N#CCCN(C(=S)NC(=O)c1cccs1)c1ccccc1F | x | 2 | -1 | -8 | 3 | 8
O=C1c2ccccc2C(=O)c2c1cccc2-n1nnc2ccccc21 | -2 | -11 | 0 | 0 | 32 | 5
CCCOc1ccc(N)cc1N | -3 | -4 | -18 | 52* | -44 | 39
O=C1C(N2CCOCC2)=C(n2nnc3ccccc32)C(=O)c2ccccc21 | 41* | 76* | 0 | 74* | 76* | 35
CC(Cn1cncn1)C(=O)N1CCN(S(=O)(=O)c2ccc(Cl)cc2)CC1 (stereo not given) | -4 | -17 | -1 | 8 | 4 | -2
O=C1[C@@H]2CSCN2C(=O)CN1Cc1ccc(F)cc1 | 8 | -6 | 2 | 0 | 10 | 10
Cc1cc(SCC(=O)NC2CC2)nc2ccccc12 | x | -6 | -1 | -6 | -1 | -7
C/C(=N\Nc1nc(-c2ccccc2O)nc2ccccc12)c1ccccc1 | 0 | -31 | 3 | -13 | 18 | -2
CCOC(=O)CCSc1nc(C)cc(C(F)(F)F)c1C#N | -1 | -5 | 76* | -5 | -28 | -13
O=C(O)c1cc(N/N=C/c2ccc(-c3ccccc3)cc2)ccc1Cl | 29* | x | -25 | x | -102 | x
CCCN1C(=O)/C(=C/C=C2\N(CC)c3ccccc3C2(C)C)SC1=S | 1 | 5 | 78 | 7 | 44* | 5
C=CCN1C(=O)C2(NNc3ccccc3O2)c2ccccc21 (stereo not given) | -3 | -23 | 81* | -20 | -121 | -5
O=C(O)c1ccc(N/C(=N\S(=O)(=O)c2ccc(Cl)cc2)c2ccccc2)cc1 | 6 | -21 | 3 | -9 | 16 | -4
COC(=O)c1cccc(-n2sc3ccccc3c2=O)c1 | x | 70* | 4 | 57* | 8 | 19
S=C1Cc2ccccc2N1 | 5 | x | -2 | x | 45* | x
CC(C)C[C@H](N)C(=O)N1CCC(C(=O)N[C@H](C(=O)NCc2ccc(F)cc2)C(C)C)CC1 | 3 | -17 | 1 | -5 | 8 | -8
Cc1ccc(NC(=S)NNC(=O)Nc2ccccc2)cc1 | 0 | 52* | 0 | 29 | 13 | 47
CSc1cccc(NC(=O)c2ccccn2)c1 | -1 | 55* | x | 41 | x | 52*
Cn1nc(C2CC2)cc1NC(=O)C1(C)CCN1C(=O)Cc1ccc(-c2ccccc2)cc1 (stereo not given) | x | x | 2 | x | 10 | x
O=C(c1ccc(F)cc1)n1ccc(-c2cnc(-c3ccccc3)s2)n1 | 2 | 55* | 2 | 32 | -457 | 85*
CC(C)NCc1cc(Br)ccc1OCc1ccccc1 | -6 | -4 | 2 | -1 | 18 | 5
Cc1cccc2sc(N(CCCN(C)C)C(=O)c3ccc4ncsc4c3)nc12 | 17* | -4 | -19 | -5 | -3 | -2
CC(C)(C)[C@H](NC(=O)c1ccc(N)c(Cl)c1)C(=O)N1CCC[C@H]1C(=O)N[C@H](C#N)CC(=O)O | x | x | -1 | x | 6 | x
Clc1cccc(Cl)c1CSc1nnc(-c2sccc2-n2cccc2)o1 | -2 | -11 | 1 | 5 | -3 | 1
O=C(Cc1ccc(F)cc1)OCC(=O)c1cc2ccccc2o1 | 16* | -8 | 0 | -4 | 6 | 6
SMILES | HSP90 refold inh | SENP6 inh | SENP1 FRET inh | SENP8 block-1 | SENP8 block-2 | SENP7 block
Cn1c(O)c(/C=N/Nc2ccccc2)c(=O)n(C)c1=O | 16* | -14 | 4 | -10 | 17 | -12
COC(CNC(=O)C1CCCN(S(=O)(=O)c2c(C)noc2/C=C/c2cccs2)C1)OC (stereo not given) | 17* | -5 | 3 | -1 | -24 | -14
COc1ccc(Cl)cc1NC(=O)c1[nH]c(C)c(C(C)=O)c1C | -7 | -33 | -1 | 3 | -7 | 5
O=C(COc1ccc(CNC[C@H]2O[C@@H](n3ccc(=O)[nH]c3=O)[C@H](O)[C@@H]2O)cc1)Nc1ccccn1 | x | x | -1 | x | 8 | x
COC(=O)/C=C1\N/C(=N\c2nc(C)cc(C)n2)N(c2ccc(C)c(C)c2)C1=O | -2 | -17 | 0 | 2 | 12 | 9
CC(=O)Nc1ccc(/C=C2\Sc3ccccc3C2=O)cc1 | -1 | 67* | -38 | 46 | -96 | 83*
O=C(CCOc1ccccc1)Nc1ccccc1[N+](=O)[O-] | 0 | 12 | -1 | -2 | 15 | 3
COc1ccccc1NC(=O)c1cc2ccccc2o/c1=N\O | x | 3 | 2 | -23 | 13 | 7
CCc1cc2c(=O)n(-c3ccc(C)cc3)cnc2s1 | 0 | -19 | -2 | -12 | 20 | -18
CC(C)(C)c1cc[n+](-c2[nH]c(=O)sc2/C=N/NC([S-])=Nc2ccccc2)cc1 | -4 | -2 | 46* | 4 | 25* | 4
CC(C)(C)SCCNC(=O)c1ccccc1 | -3 | -17 | 5 | -7 | 26 | 6
Cc1c(CC(=O)O)c(=O)oc2cc(OCc3ccc(F)cc3F)ccc12 | 6 | 11 | 1 | -8 | -272 | -3
COC1=C(N)C(=O)c2nc(C)ccc2C1=O | x | x | 0 | x | 99* | x
CCSc1nnc(NC(=O)c2ccccc2C)s1 | -1 | 55* | 2 | 36 | 2 | 44
CCOc1ccc(C=NNc2ccc(S(=O)(=O)Nc3ccccc3C(=O)O)cc2[N+](=O)[O-])cc1OC | x | -34 | 2 | -8 | 52* | -4
COc1cccc(NC(=O)NCc2ccccn2)c1 | 1 | 0 | 0 | -4 | 9 | -7
CCCCC[n+]1ccn(C2=C([O-])c3ccccc3C(=O)/C2=N\S(=O)(=O)c2ccccc2)c1 | -2 | 25 | -1 | 22 | 67* | 18
O=C(O)c1cccc(NC(=O)c2ccc3c(c2)C(=O)N(Cc2ccco2)C3=O)c1 | 10 | 89* | 3 | 84* | 8 | 88*
Oc1ccccc1/C=N/Nc1cc(N2CCCC2)nc(N2CCCC2)n1 | -1 | 49 | 3 | 14 | 58* | 45
CC(C)NC[C@@H](O)c1ccc(O)c(O)c1 | 2 | 7 | -25 | 3 | 44* | 6
O=C1c2ccccc2C(=O)c2c(/C=C/N3CCCCC3)ccnc21 | x | x | 8 | x | 64* | x
O=C(CNC(=O)c1cccc(Br)c1)N/N=C/c1cc(Br)cc(Br)c1O | 1 | 13 | -24 | -5 | -299 | 0
O=C(Nc1nnc([C@H]2C[C@H](O)[C@@H](CO)O2)s1)NC1CCCCC1 | x | x | 1 | x | 5 | x
